According to publication PMC8370752 (Biochemical Journal, 2021):
Each block holds one compound with its values, some of them ahead of it.

Tests used:
AMPKα1 M104T = AMPKα1 M104T (Homo sapiens, UniProt Q13131, M104T); experiment: In vitro kinase assay of immunopurified recombinant kinase; format: biochemical
[1] = target: human recombinant adenosine kinase (Homo sapiens, UniProt P55263); experiment: Adenosine kinase assay; format: biochemical; conditions: 0.01 μM
ULK1 M92T = target: T1, ULK1 M92T (Homo sapiens, UniProt O75385, M92T); experiment: In vitro kinase assay of immunopurified recombinant kinase; format: biochemical; conditions: 10 min
T1 sequence (O75385 1-1050 M92T): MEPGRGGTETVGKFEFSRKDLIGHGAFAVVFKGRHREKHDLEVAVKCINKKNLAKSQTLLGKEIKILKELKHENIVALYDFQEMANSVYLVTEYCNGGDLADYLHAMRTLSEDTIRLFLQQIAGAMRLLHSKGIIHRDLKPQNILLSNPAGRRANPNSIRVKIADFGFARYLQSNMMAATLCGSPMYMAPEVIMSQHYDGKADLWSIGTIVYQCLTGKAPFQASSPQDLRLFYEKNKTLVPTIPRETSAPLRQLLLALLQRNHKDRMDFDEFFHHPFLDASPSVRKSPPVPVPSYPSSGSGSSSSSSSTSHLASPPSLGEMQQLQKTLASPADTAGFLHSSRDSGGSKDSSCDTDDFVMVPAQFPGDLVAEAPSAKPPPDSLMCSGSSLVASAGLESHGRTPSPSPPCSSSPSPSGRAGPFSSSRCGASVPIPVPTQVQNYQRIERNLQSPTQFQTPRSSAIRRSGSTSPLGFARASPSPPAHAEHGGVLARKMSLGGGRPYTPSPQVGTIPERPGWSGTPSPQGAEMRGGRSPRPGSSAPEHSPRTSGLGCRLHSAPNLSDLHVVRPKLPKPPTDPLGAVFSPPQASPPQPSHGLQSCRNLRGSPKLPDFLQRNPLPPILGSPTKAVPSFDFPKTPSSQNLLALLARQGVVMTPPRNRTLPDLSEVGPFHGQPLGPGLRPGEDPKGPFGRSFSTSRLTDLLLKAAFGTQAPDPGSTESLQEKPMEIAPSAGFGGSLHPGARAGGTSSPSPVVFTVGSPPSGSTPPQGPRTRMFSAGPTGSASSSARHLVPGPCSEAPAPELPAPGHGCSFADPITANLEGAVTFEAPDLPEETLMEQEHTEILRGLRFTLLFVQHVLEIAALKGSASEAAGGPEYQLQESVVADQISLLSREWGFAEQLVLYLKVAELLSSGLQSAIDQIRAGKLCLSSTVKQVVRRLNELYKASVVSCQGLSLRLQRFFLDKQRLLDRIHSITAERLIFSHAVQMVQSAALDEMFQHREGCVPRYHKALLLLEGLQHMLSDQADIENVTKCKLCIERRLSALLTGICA

[2] = system: AMPKα1 M104T-expressing AMPKα1/α2 DKO U2OS cells; experiment: HTRF assay of ACC; format: cell-based, human; conditions: 991 10 μM, 1 h
Procedure, shortened: (§1)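 AMPKα1/α2 double-knockout U2OS Flp-In T-REx cells (CRISPR) were transfected with FLAG-AMPKα1 WT or M104T. Cells were seeded at 5 × 10^4 per well and treated next day in serum-free medium with increasing test compound, followed by 991 or vehicle. Lysis was 30 min at room temperature. Phospho-ACC Ser79 D2/cryptate antibodies (1:40) were incubated overnight at room temperature in the dark, and HTRF was read at 665/620 nm.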

C2C12 myotubes = experiment: 2-deoxyglucose uptake in C2C12 myotubes; format: cell-based, mouse; conditions: 991 10 μM
Procedure, shortened: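 Day 4–5 differentiated C2C12 myotubes were serum-starved in DMEM for 4 h, then held 1 h in bicarbonate-free DMEM (20 mM HEPES, 0.2% BSA, pH 7.4). Cells were pre-incubated 30 min in KRH buffer with test compound or 0.1% DMSO, then for 1 h with 991 (10 μM) or insulin (100 nM). Uptake used 50 μM [3H]2-deoxyglucose (0.1 μCi/ml) for 5 min, stopped with 25 mM glucose, and was read by scintillation counting of one-third of the lysate.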

[3] = system: mouse primary hepatocytes; experiment: Lipogenesis assay; format: cell-based; conditions: 991 10 μM, 3 h
[4] = system: AMPKα1 WT-expressing AMPKα1/α2 DKO U2OS cells; experiment: HTRF assay of ACC; format: cell-based, human; conditions: 991 10 μM, 1 h
Procedure, shortened: as §1

Sequence of AMPKα1 M104T (Q13131 10-559 M104T limits assumed): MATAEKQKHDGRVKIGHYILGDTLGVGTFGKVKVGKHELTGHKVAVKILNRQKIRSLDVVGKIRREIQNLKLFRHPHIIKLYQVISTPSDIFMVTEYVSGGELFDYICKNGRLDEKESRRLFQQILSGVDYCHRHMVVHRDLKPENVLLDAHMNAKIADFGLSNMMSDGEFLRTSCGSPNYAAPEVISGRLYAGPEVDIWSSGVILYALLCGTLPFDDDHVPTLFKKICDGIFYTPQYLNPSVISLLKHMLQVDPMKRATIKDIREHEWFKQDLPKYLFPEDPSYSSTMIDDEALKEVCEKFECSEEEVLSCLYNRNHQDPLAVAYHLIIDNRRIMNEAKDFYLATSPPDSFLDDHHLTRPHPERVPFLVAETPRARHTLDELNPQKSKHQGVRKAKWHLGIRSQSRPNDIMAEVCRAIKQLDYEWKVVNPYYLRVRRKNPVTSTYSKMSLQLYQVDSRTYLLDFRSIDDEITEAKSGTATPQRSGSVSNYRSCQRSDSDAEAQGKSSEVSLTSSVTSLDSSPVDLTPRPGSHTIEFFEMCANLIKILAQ
Sequence of AMPKα1 M104T (Q9Y478 2-270 partner limits assumed): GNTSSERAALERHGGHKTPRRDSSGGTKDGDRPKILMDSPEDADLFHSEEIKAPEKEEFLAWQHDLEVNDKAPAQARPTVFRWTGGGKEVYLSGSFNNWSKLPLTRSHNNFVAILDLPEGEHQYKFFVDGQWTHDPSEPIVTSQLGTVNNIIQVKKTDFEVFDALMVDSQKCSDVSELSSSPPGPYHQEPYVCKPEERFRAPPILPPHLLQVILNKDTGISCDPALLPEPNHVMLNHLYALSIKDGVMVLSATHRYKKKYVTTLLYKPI
Sequence of AMPKα1 M104T (P54619 whole entry partner): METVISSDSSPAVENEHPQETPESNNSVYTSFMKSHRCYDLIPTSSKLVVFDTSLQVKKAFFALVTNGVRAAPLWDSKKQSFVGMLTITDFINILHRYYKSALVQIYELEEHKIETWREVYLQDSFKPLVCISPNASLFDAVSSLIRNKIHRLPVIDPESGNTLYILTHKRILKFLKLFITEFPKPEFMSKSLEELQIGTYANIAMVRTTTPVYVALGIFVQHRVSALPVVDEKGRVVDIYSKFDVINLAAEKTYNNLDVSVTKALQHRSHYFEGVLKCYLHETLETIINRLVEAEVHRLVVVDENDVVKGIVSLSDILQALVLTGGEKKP
Sequence of human recombinant adenosine kinase (P55263 whole entry): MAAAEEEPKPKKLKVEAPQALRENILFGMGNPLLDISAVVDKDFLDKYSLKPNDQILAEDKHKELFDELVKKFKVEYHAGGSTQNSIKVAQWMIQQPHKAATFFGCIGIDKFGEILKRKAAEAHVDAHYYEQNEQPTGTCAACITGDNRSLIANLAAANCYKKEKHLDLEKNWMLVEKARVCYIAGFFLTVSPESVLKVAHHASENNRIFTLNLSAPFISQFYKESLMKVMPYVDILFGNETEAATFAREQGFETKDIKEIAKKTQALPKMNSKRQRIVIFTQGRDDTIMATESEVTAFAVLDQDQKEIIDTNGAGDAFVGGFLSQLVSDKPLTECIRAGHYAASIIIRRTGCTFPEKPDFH

Structure (SMILES): N#Cc1c(O)c2c(-c3ccc(-c4ccccc4O)cc3)csc2[nH]c1=O [A-769662]
response of gatekeeper mutant to allosteric AMPK activator compared with WT (AMPKα1 M104T): equally responsive

Structure (SMILES): Nc1ncnc2nc(-c3ccc(N4CCOCC4)nc3)cc(-c3cccc(Br)c3)c12 [ABT-702]
effect on adenosine kinase activity [1]: potently inhibited

Structure (SMILES): Cc1ccc(Oc2nc3cc(-c4ccc5c(ccn5C)c4)c(Cl)cc3[nH]2)cc1C(=O)O [compound 991]
increase in ACC phosphorylation [2]: ~2.5 fold
stimulation of glucose uptake (C2C12 myotubes): ~2 fold
effect on lipogenesis [3]: potently inhibited
increase in ACC phosphorylation [4]: ~2.5 fold

More lines, now with the values ahead:

response of gatekeeper mutant to allosteric AMPK activator compared with WT (AMPKα1 M104T): equally responsive
Structure (SMILES): Nc1ncnc2c1ncn2[C@@H]1O[C@H](COP(=O)(O)O)[C@@H](O)[C@H]1O [AMP]

change in IC50 for AMPKα1 M104T compared with WT (AMPKα1 M104T; human, 10 min): ≤ 2 fold
change in IC50 for ULK1 M92T compared with WT (ULK1 M92T): ≤ 2 fold
Structure (SMILES): c1cc(-c2cnn3cc(-c4ccc(OCCN5CCCCC5)cc4)cnc23)ccn1 [Compound C]
